Assay results reported in ChEMBL document CHEMBL1124062, “Structure-affinity relationships of arylquinolizines at alpha-adrenoceptors” (J Med Chem, 1988).

What was measured:
[1] = Selectivity expressed as the ratio of Ki of [3H]prazosin to Ki of [3H]-clonidine
[2] = biological target: T1, Alpha-2A adrenergic receptor (Bos taurus, UniProt Q28838); experiment: Compound was evaluated for log 1/Ki at alpha-2 adrenergic receptor; details: read-out: Log 1/Ki (converted)
T1 sequence (Q28838 whole entry): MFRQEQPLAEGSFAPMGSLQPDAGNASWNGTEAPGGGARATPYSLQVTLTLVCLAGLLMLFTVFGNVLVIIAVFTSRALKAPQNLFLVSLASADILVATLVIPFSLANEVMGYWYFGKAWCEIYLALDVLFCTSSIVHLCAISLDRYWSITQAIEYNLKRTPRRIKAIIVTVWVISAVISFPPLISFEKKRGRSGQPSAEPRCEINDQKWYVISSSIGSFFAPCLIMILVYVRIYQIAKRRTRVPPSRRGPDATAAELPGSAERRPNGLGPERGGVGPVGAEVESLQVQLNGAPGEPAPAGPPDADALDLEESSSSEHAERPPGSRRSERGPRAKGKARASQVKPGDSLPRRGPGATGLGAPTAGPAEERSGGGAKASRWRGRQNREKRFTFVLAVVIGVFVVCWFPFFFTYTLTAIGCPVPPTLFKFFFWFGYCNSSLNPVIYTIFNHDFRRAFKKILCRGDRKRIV
Outline: (§1)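 Membranes from calf cerebral cortex as the receptor source. Alpha1 sites labelled with [3H]prazosin and alpha2 sites with [3H]clonidine. Affinity measured as displacement of each radioligand.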

[3] = biological target: T1, Alpha-2A adrenergic receptor; experiment: Affinity to alpha-2 adrenergic receptor by the displacement of [3H]clonidine from calf cerebral cortex membranes; assay type: tissue-based; outline: as §1
[4] = Partition coefficient (logD) (octanol/phosphate buffer); assay type: physicochemical
Outline: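 Shake-flask partition between octanol and pH 7.4 phosphate buffer of ionic strength 0.1 as the aqueous phase. Compound level in each phase read by UV absorption.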

[5] = biological target: T2, Alpha-1A adrenergic receptor (Bos taurus, UniProt P18130); experiment: Affinity to alpha-1 adrenergic receptor by the displacement of [3H]-prazosin from calf cerebral cortex membranes; assay type: tissue-based; outline: as §1
T2 sequence (P18130 whole entry): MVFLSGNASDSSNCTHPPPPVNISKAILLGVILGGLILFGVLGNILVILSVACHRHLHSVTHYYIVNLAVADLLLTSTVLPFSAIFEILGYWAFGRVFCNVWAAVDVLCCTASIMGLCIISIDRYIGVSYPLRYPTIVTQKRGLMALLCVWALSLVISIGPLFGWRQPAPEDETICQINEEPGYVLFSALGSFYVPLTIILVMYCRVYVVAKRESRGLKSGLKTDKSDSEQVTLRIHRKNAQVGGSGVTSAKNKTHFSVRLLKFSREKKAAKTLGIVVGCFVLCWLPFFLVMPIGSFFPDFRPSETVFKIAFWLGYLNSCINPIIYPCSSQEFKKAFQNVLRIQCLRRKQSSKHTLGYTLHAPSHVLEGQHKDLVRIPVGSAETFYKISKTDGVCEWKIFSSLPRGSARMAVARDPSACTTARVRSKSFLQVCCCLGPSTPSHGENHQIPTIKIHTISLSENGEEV

[6] = biological target: T2, Alpha-1A adrenergic receptor; experiment: Compound was evaluated for log 1/Ki at alpha-1 adrenergic receptor; details: read-out: Log 1/Ki (converted); outline: as §1

c1cnc2[nH]c3c(c2c1)CCN1CCCCC31 (stereo not drawn)
Selectivity [1]: 0.8
Ki [2]: 661 nM
Ki [3]: 660 nM
logD [4]: 0.16
Ki [5]: 540 nM
Ki [6]: 537 nM

c1ccc2c3c([nH]c2c1)C1CCCCN1CC3 (stereo not drawn)
logD [4]: 1.83

Nc1nc2c(s1)CCN1CCCCC21 (stereo not drawn)
Selectivity [1]: 8
Ki [2]: 347 nM
Ki [3]: 350 nM
logD [4]: 0.39
Ki [5]: 2800 nM
Ki [6]: 2820 nM

c1[nH]nc2c1CCN1CCCCC21 (stereo not drawn)
Selectivity [1]: 2.5
Ki [2]: 9550 nM
Ki [3]: 9600 nM
logD [4]: 0.16
Ki [5]: 24000 nM
Ki [6]: 24000 nM

c1cnc2c(c1)CCN1CCCCC21 (stereo not drawn)
Selectivity [1]: 1.6
Ki [2]: 2000 nM
Ki [3]: 2000 nM
logD [4]: 0.39
Ki [5]: 3250 nM
Ki [6]: 3240 nM

c1ccc2c3c(oc2c1)C1CCCCN1CC3 (stereo not drawn)
Selectivity [1]: 6.8
Ki [2]: 16.2 nM
Ki [3]: 16.2 nM
logD [4]: 1.8
Ki [5]: 110 nM
Ki [6]: 110 nM

c1cc2c(s1)C1CCCCN1CC2 (stereo not drawn)
Selectivity [1]: 5.6
Ki [2]: 195 nM
Ki [3]: 195 nM
logD [4]: 1.51
Ki [5]: 1100 nM
Ki [6]: 1100 nM

c1ccc2c3c(sc2c1)C1CCCCN1CC3 (stereo not drawn)
Selectivity [1]: 3.7
Ki [2]: 4.27 nM
Ki [3]: 4.3 nM
logD [4]: 2.09
Ki [5]: 16.1 nM
Ki [6]: 16.2 nM
